The source made the active and inactive calls. The rule behind the calls is not given here. Where a SMILES comes first, the peptide text is derived from it.
What was measured:
Lipid bilayer = assay: Induction of membrane disruption in PG/CL/PE large unilamellar vesicles assessed as calcein-entrapped liposome leakage at 64 uM after 15 mins by spectrofluorophotometric assay relative to control
Procedure, shortened: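 Calcein (70 mM)-loaded LUVs of PG/CL/PE (2:1:7 w/w/w, E. coli membrane mimic), made by freeze-thaw and 100-nm extrusion, free dye removed on Sephadex G-50. LUVs (100 μM) exposed to peptide (1–64 μM) for 15 min. Leakage read at ex 490/em 520 nm: liposomes alone are background, Triton X-100 is 100%. Independent triplicates.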

Lipopolysaccharide (LPS) [1] = assay: Displacement of BODIPY-TR-cadaverine from Escherichia coli O111:B4 LPS at 1 to 64 uM after 1 hr by spectrofluorophotometric method relative to control
Procedure, shortened: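 LPS from E. coli O111:B4 (50 μg/mL) preincubated 4 h with BODIPY-TR-cadaverine (5 μg/mL) in 50 mM Tris, pH 7.4. Mixed with equal volume of peptide (1-64 µM) and incubated 1 h at 37 °C, then fluorescence read. %ΔF = (Fobs−F0)/(F100−F0)×100, with 10 μg mL-1 polymyxin B defining F100. Three technical replicates per experiment.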

Escherichia coli [2] = assay: Induction of cytoplasmic membrane […] in Escherichia coli ATCC 25922 assessed as increase in ONPG release at 1 to 64 uM measured at 6 mins interval for 120 mins by spectroscopically; assay type: organism-based
Procedure, shortened: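 E. coli 25922 grown to mid-log in MHB with 2% lactose, then diluted to OD600 0.05 in 5 mM HEPES pH 7.4 with 20 mM glucose and 1.5 mM ONPG. Mixed with equal volume of peptide (1 to 64 μM) at 37 °C. OD420 read every 6 min for 0–120 min. Triplicate, three biological replicates.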

Pseudomonas aeruginosa [3] = assay: Antibacterial activity against Pseudomonas aeruginosa ATCC 27853 at sub-MBC measured after 17 serial passages; assay type: functional, organism-based
Procedure, shortened: (§1)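 P. aeruginosa ATCC 27853 passaged every 24 h by 100-fold dilution in MHB containing sub-MBC drug, for 30 passages. MBC was tested on the cells from each passage. Control cells were passaged in drug-free MHB. Run independently in triplicate with three biological replicates.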

Pseudomonas aeruginosa [4] = assay: Antibacterial activity against Pseudomonas aeruginosa ATCC 27853 assessed as ratio of MBC after and before 30 serial passages at sub-MBC; assay type: functional; procedure, shortened: as §1
[5] = system: Salmonella enterica subsp. enterica serovar Pullorum; assay: Antibacterial activity against Salmonella pullorum ATCC 7913 measured after 24 hrs; assay type: functional
Procedure, shortened: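 Broth microdilution adapted from NCCLS. Mid-log bacteria were diluted in MHB to a final (0.5–1) × 10^5 CFU mL−1. Peptides were serially diluted in 0.2% BSA and mixed with an equal volume of cells. After 24 h at 37 °C, MIC was read at A492 as the lowest concentration inhibiting 95% of growth. At least three independent experiments, each with three technical replicates.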

[6] = system: Salmonella enterica subsp. enterica serovar Pullorum; assay: Bactericidal activity against Salmonella pullorum ATCC 7913 incubated for 24 hrs followed by replating on agar plate and measured after overnight incubation; assay type: functional
Procedure, shortened: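 Mid-log bacteria diluted in MHB to (0.5–1) × 10^5 CFU/mL and mixed 1:1 with peptide serially diluted in 0.2% BSA. After 24 h at 37 °C, 50 μL of each mixture was plated on agar and incubated overnight. MBC taken as the lowest concentration killing >99.9% of cells. At least three independent experiments, each with three technical replicates.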

Staphylococcus aureus [7] = assay: Bactericidal activity against Staphylococcus aureus ATCC 29213 assessed as reduction in bacterial growth at MBC measured within 30 mins by time-kill assay relative to control; assay type: functional; parameters: scale not given: the % may be the effect or the level left
Procedure, shortened: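 Time-kill: cells at a final 0.5–1×10^5 CFU/mL were exposed to peptide at 1×MBC/MFC. Aliquots were removed at intervals to count survivors against an untreated control. Means of three independent experiments, each with three technical replicates.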

Staphylococcus aureus [8] = assay: Antibacterial activity against Staphylococcus aureus ATCC 29213 assessed as ratio of MIC95 in presence of NaCl to in absence of NaCl; assay type: functional
Candida albicans = assay: Antifungal activity against Candida albicans cgmcc2.2086 infected in C57BL/6 mouse model of keratitis assessed as reduction in clinical score at 1 to 5 mg/ml administered as topical eye drop every 5 mins for first 4 hrs and every 30 mins for next 7 hrs measured post-last dose; assay type: functional, organism-based
Escherichia coli [9] = assay: Disruption of plasma membrane integrity in Escherichia coli ATCC 25922 at MBC measured after 30 mins using FITC-labeled compound by propidium iodide staining-based microscopic analysis; assay type: organism-based
Procedure, shortened: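 E. coli ATCC 25922 or S. aureus ATCC 29213 (OD600 0.2) incubated with FITC-labeled peptide at 1×MBC, 37 °C, 30 min. Cells washed, resuspended with PI (10 μg/mL) in PBS, smeared and imaged by superresolution microscopy using 488 and 535 nm filters for FITC and PI. Peptide-free cells served as controls. Three independent scans.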

Lipopolysaccharide (LPS) [10] = assay: Displacement of BODIPY-TR-cadaverine from Escherichia coli O111:B4 LPS at 16 uM after 1 hr by spectrofluorophotometric method relative to control
Procedure, shortened: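 E. coli O111:B4 LPS (50 μg/mL) preloaded 4 h with BODIPY-TR-cadaverine (5 μg/mL) in 50 mM Tris, pH 7.4. Mixed 1:1 with peptide (1–64 µM series), 1 h at 37 °C, then fluorescence read. Expressed as %ΔF: 0% is probe with LPS and no peptide, 100% is probe with LPS plus 10 μg/mL polymyxin B. Three technical replicates.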

Escherichia coli [11] = assay: Induction of outer membrane permeabilization in Escherichia coli ATCC 25922 at 4 uM by NPN-dye based assay relative to control
Procedure, shortened: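 Mid-log E. coli ATCC 25922 (OD600 0.2) incubated 30 min with NPN (10 μM) in 5 mM HEPES pH 7.4 with 5 mM glucose, then mixed 1:1 with peptide (1–64 μM). Fluorescence (ex 350/em 420 nm) recorded until it plateaued. Percent NPN uptake calculated relative to no peptide and to 10 μg/mL polymyxin B. Three independent experiments, triplicates.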

Escherichia coli [12] = assay: Induction of cytoplasmic membrane depolarization in Escherichia coli ATCC 25922 assessed as fluorescence intensity at 4 uM up to 3000 secs by DiSC3-5 dye-based fluorescence spectrophotometric method
Procedure, shortened: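 Mid-log E. coli ATCC 25922 (OD600 0.05) loaded with 0.4 μM DiSC3-5 and 100 mM K+ in 5 mM HEPES pH 7.4 with 20 mM glucose until fluorescence stabilized. Peptide added in a 1-cm cuvette and fluorescence (ex 622, em 670 nm) recorded 0–3000 s. Triplicate, three biological replicates.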

Staphylococcus aureus [13] = assay: Induction of morphological changes in Staphylococcus aureus ATCC 29213 assessed as membrane blebbing at MBD measured after 1 hr by atomic force microscopic analysis; assay type: functional, organism-based
Staphylococcus aureus [14] = assay: Induction of morphological changes in Staphylococcus aureus ATCC 29213 assessed as hole formation at MBD measured after 1 hr by atomic force microscopic analysis; assay type: functional, organism-based
Escherichia coli [15] = assay: Induction of morphological changes in Escherichia coli ATCC 25922 assessed as appearance of visible sparse cytoplasmic distribution at MBD measured after 1 hr by transmission electron microscopic analysis; assay type: functional, organism-based

Compound | Activity (Lipid bilayer) [%] | Activity (Lipopolysaccharide (LPS) [1]) [%] | Activity (Escherichia coli [2]) | Activity (Pseudomonas aeruginosa [3]) | Ratio (Pseudomonas aeruginosa [4]) | MIC95 [5] [µM] | MBC>99.9 [6] [µM] | Ratio (Staphylococcus aureus [8]) | also measured
CC[C@H](C)[C@H](NC(=O)[C@H](CCCCN)NC(=O)[C@H](C)NC(=O)[C@H](C)N)C(=O)N[C@H](C(=O)N[C@@H](CC(C)C)C(=O)N[C@@H](CC(N)=O)C(=O)N1CCC[C@H]1C(=O)N[C@@H](CCCCN)C(=O)N[C@@H](Cc1ccccc1)C(=O)N[C@@H](CCCNC(=N)N)C(=O)N[C@@H](CS)C(=O)N[C@@H](CCCCN)C(=O)N[C@@H](C)C(=O)N[C@@H](C)C(=O)N[C@@H](Cc1ccccc1)C(=O)N[C@@H](CS)C(N)=O)[C@@H](C)CC (H-AAKIILNPKFRCKAAFC-NH2) | < 5 | 72 | Active | – | – | – | – | – | –
CC[C@H](C)[C@H](NC(=O)CN)C(=O)NCC(=O)N[C@@H](C)C(=O)N[C@H](C(=O)N[C@@H](CC(C)C)C(=O)N[C@@H](CCCCN)C(=O)N[C@H](C(=O)N[C@@H](CC(C)C)C(=O)N[C@H](C(=O)N[C@H](C(=O)NCC(=O)N[C@@H](CC(C)C)C(=O)N1CCC[C@H]1C(=O)N[C@@H](C)C(=O)N[C@@H](CC(C)C)C(=O)N[C@H](C(=O)N[C@@H](CO)C(=O)N[C@@H](Cc1c[nH]c2ccccc12)C(=O)N[C@H](C(=O)N[C@@H](CCCCN)C(=O)N[C@@H](CCCNC(=N)N)C(=O)N[C@@H](CCCCN)C(=O)N[C@@H](CCCNC(=N)N)C(=O)N[C@@H](CCC(N)=O)C(=O)N[C@@H](CCC(N)=O)C(N)=O)[C@@H](C)CC)[C@@H](C)CC)[C@@H](C)O)[C@@H](C)O)C(C)C)C(C)C [MELITTIN] | – | 96 | Active | inactive | 128 | – | – | – | –
GENTAMICIN | – | – | – | inactive | 32 | 1 | 2 | – | –
H-AARIILRWRFR-NH2 | 65 | – | – | – | – | – | – | 4 | Activity (Staphylococcus aureus [7]): 99.99%; Activity (Candida albicans): Active; Activity (Escherichia coli [9]): Active; Activity (Lipopolysaccharide (LPS) [10]): 99%; Activity (Escherichia coli [11]): >=50 - 51%; Flu intensity (Escherichia coli [12]): 3000 a.u.; Activity (Staphylococcus aureus [13]): Active; Activity (Staphylococcus aureus [14]): Active; Activity (Escherichia coli [15]): Active
H-AARRILRWIFR-NH2 | – | – | – | – | – | – | – | 16 | –
POLYMYXIN B | – | – | – | – | – | 1 | 1 | – | –

Source: ChEMBL document CHEMBL4350958, “Rational Design of Short Peptide Variants by Using Kunitzin-RE, an Amphibian-Derived Bioactivity Peptide, for Acquired Potent Broad-Spectrum Antimicrobial and Improved Therapeutic Potential of Commensalism Coinfection of Pathogens” (J Med Chem, 2019)
